Results as given in PMC7944986 (Journal for Immunotherapy of Cancer, 2021).
“Also recorded” adds a separate entry of the source.

Key:
Assay type in all cases: in vivo, human
[1] = Steady-state galunisertib plasma pharmacokinetics; conditions: for AUC / Cmax: human, plasma, oral, geometric mean (CV %), steady state; for AUC: AUC(0-tau)
[2] = system: patients with recurrent or refractory metastatic pancreatic cancer; experiment: Dose finding, modified 3+3; conditions: co-administered with durvalumab 1500 mg Q4W; days 1–14 of a 28-day cycle
Procedure, shortened: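 Oral galunisertib was given on days 1–14 in escalating cohorts of 50 mg once daily, then 50, 80 or 150 mg twice daily, with durvalumab infused IV over 60 min. Cohorts of three expanded to six after one DLT in cycle 1 (28 days). DLT criteria: grade 4 haematological AE, febrile neutropenia, grade 3–4 irAE or non-haematological AE, <75% planned dose, or >2-week delay. MTD: DLT in <2 of six; otherwise RP2D = maximum study dose.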

[3] = Durvalumab immunogenicity; conditions: durvalumab 1500 mg Q4W in combination with galunisertib

Row | Compound | Time to maximum plasma concentration (mean concentration versus time profiles) ([1]; galunisertib 50, 80, and 150 mg two times per day) | AUC ([1]; tau=12 hours, galunisertib 50 mg two times per day + durvalumab 1500 mg Q4W) | AUC ([1]; tau=12 hours, galunisertib 80 mg two times per day + durvalumab 1500 mg Q4W) | AUC ([1]; tau=12 hours, galunisertib 150 mg two times per day + durvalumab 1500 mg Q4W) | AUC ([1]; tau=24 hours, galunisertib 50 mg one time per day + durvalumab 1500 mg Q4W) | Cmax ([1]; galunisertib 50 mg one time per day + durvalumab 1500 mg Q4W) | Cmax ([1]; galunisertib 80 mg two times per day + durvalumab 1500 mg Q4W) | Cmax ([1]; galunisertib 150 mg two times per day + durvalumab 1500 mg Q4W) | Recommended phase II dose (RP2D) of galunisertib [2] | Anti-drug antibodies against durvalumab [3]
1 | Cc1cccc(-c2nn3c(c2-c2ccnc4ccc(C(N)=O)cc24)CCC3)n1 [Galunisertib, galunisertib] | ≤ 4 h | 813 ng·h/mL | 3150 ng·h/mL | 6120 ng·h/mL | 1630 ng·h/mL | 424 ng/mL | 612 ng/mL | 1070 ng/mL | 150 mg two times per day | –
2 | durvalumab | – | – | – | – | – | – | – | – | – | No anti-drug antibodies against durvalumab were detected; also recorded: immunogenicity was not observed
